Test results taken from ChEMBL document CHEMBL1123779, “Modifications of primaquine as antimalarials. 4. 5-Alkoxy derivatives of primaquine” (J Med Chem, 1987).

Assays:
[1] = tested on: Plasmodium cynomolgi; assay: Cures in Plasmodium cynomolgi infected Rhesus monkeys (Macaca mulatta) on 1 mg/kg/day after 7 days; cured 1 of 1; format: functional
[2] = tested on: Plasmodium cynomolgi; assay: Cures in Plasmodium cynomolgi infected Rhesus monkeys (Macaca mulatta) on 0.316 mg/kg/day after 7 days; cured 0 of 1; format: functional
[3] = tested on: Mus musculus; assay: Suppressive blood schizonticidal antimalarial activity evaluated in the trophozoite-induced Plasmodium berghei infection in mice (Mus musculus) at a dose 40 mg/kg; format: functional; set-up: unit not given beside the values
How it was run: (§1)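 Run at the Rane Laboratory in mice infected with blood-induced P. berghei, five animals per group. Activity is the increase in mean survival time over untreated infected controls. A compound counts as active when treated-group MST is more than twice the control MST. Cures are mice surviving at 60 days postinfection.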

[4] = tested on: Mus musculus; assay: Suppressive blood schizonticidal antimalarial activity evaluated in the trophozoite-induced Plasmodium berghei infection in mice (Mus musculus) at a dose 160 mg/kg given as no. of toxic deaths; format: functional
How it was run: (§2)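 Rane Laboratory mouse test with blood-induced P. berghei infection, five mice per group. Toxic deaths are deaths occurring before the 6th day postinfection.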

[5] = tested on: Plasmodium berghei; assay: Suppressive blood schizonticidal antimalarial activity evaluated in the trophozoite-induced Plasmodium berghei infection in mice (Mus musculus) at a dose 640 mg/kg given as number of toxic deaths; format: toxicity, organism-based; set-up: dose 640 mg/kg; settings: in vivo; how it was run: as §2
[6] = tested on: Plasmodium cynomolgi; assay: Cures in Plasmodium cynomolgi infected Rhesus monkeys (Macaca mulatta) on 0.316 mg/kg/day after 7 days; cures 2 of 2; format: functional
[7] = tested on: Mus musculus; assay: Suppressive blood schizonticidal antimalarial activity evaluated in the trophozoite-induced Plasmodium berghei infection in mice (Mus musculus) at a dose 20 mg/kg given as no. of cures; format: functional
How it was run: (§3)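 Run at the Rane Laboratory with blood-induced P. berghei infections in mice, five animals per group. A cure is a mouse surviving to 60 days postinfection. Deaths before day 6 are recorded separately as toxic deaths. Activity is scored from the increase in mean survival time over untreated controls, and counts as active when treated MST is more than twice control MST.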

[8] = tested on: Mus musculus; assay: Suppressive blood schizonticidal antimalarial activity evaluated in the trophozoite-induced Plasmodium berghei infection in mice (Mus musculus) at a dose 80 mg/kg given as no. of toxic deaths; format: functional; how it was run: as §2
[9] = tested on: Mus musculus; assay: Suppressive blood schizonticidal antimalarial activity evaluated in the trophozoite-induced Plasmodium berghei infection in mice (Mus musculus) at a dose 320 mg/kg given as no. of toxic deaths; format: functional; how it was run: as §2
[10] = tested on: Plasmodium berghei; assay: Blood schizonticidal activity in trophozoite-induced Plasmodium berghei infected mice (Mus musculus) at 40 mg/kg; numbers cured; format: functional; how it was run: as §3
[11] = tested on: Plasmodium cynomolgi; assay: Cures in Plasmodium cynomolgi infected Rhesus monkeys (Macaca mulatta) on 0.1 mg/kg/day after 7 days (x7); cured 0 of 2; format: functional
[12] = tested on: Mus musculus; assay: Suppressive blood schizonticidal antimalarial activity evaluated in the trophozoite-induced Plasmodium berghei infection in mice (Mus musculus) at a dose 10 mg/kg; format: functional; how it was run: as §1
[13] = tested on: Plasmodium berghei; assay: Blood schizonticidal antimalarial activity in the trophozoite-induced Plasmodium berghei infection in mice (Mus musculus) at 20 mg/kg; format: functional; set-up: unit not given beside the values; how it was run: as §1
[14] = tested on: Mus musculus; assay: Suppressive blood schizonticidal antimalarial activity evaluated in the trophozoite-induced Plasmodium berghei infection in mice (Mus musculus) at a dose 80 mg/kg; format: functional; set-up: unit not given beside the values; how it was run: as §1
[15] = tested on: Mus musculus; assay: Suppressive blood schizonticidal antimalarial activity evaluated in the trophozoite-induced Plasmodium berghei infection in mice (Mus musculus) at a dose 160 mg/kg; format: functional; how it was run: as §1
[16] = tested on: Mus musculus; assay: Suppressive blood schizonticidal antimalarial activity evaluated in the trophozoite-induced Plasmodium berghei infection in mice (Mus musculus) at a dose 10 mg/kg given as no. of cures; format: functional; how it was run: as §3
[17] = tested on: Plasmodium cynomolgi; assay: Cures in Plasmodium cynomolgi infected Rhesus monkeys (Macaca mulatta) on 10.0 mg/kg/day after 7 days; format: functional, organism-based
[18] = tested on: Mus musculus; assay: Suppressive blood schizonticidal antimalarial activity evaluated in the trophozoite-induced Plasmodium berghei infection in mice (Mus musculus) at a dose 320 mg/kg; format: functional; how it was run: as §1
[19] = tested on: Mus musculus; assay: Suppressive blood schizonticidal antimalarial activity evaluated in the trophozoite-induced Plasmodium berghei infection in mice (Mus musculus) at a dose 80 mg/kg given as no. of cures; format: functional; how it was run: as §3
[20] = tested on: Mus musculus; assay: Suppressive blood schizonticidal antimalarial activity evaluated in the trophozoite-induced Plasmodium berghei infection in mice (Mus musculus) at a dose 5 mg/kg; format: functional; set-up: unit not given beside the values; how it was run: as §1
[21] = tested on: Mus musculus; assay: Suppressive blood schizonticidal antimalarial activity evaluated in the trophozoite-induced Plasmodium berghei infection in mice (Mus musculus) at a dose 2.5 mg/kg; format: functional; how it was run: as §1
[22] = tested on: Mus musculus; assay: Suppressive blood schizonticidal antimalarial activity evaluated in the trophozoite-induced Plasmodium berghei infection in mice (Mus musculus) at a dose 160 mg/kg given as no. of cures; format: functional; how it was run: as §3
[23] = tested on: Plasmodium cynomolgi; assay: Cures in Plasmodium cynomolgi infected Rhesus monkeys (Macaca mulatta) on 0.316 mg/kg/day after 7 days; cured 0 of 2; format: functional
[24] = tested on: Plasmodium cynomolgi; assay: Cures in Plasmodium cynomolgi infected Rhesus monkeys (Macaca mulatta) on 1 mg/kg/day after 7 days; cured 3 of 3; format: functional
[25] = tested on: Plasmodium cynomolgi; assay: Cures in Plasmodium cynomolgi infected Rhesus monkeys (Macaca mulatta) on 10.0 mg/kg/day after 7 days; cured 1 of 1; format: functional
[26] = tested on: Plasmodium cynomolgi; assay: Cures in Plasmodium cynomolgi infected Rhesus monkeys (Macaca mulatta) on 1 mg/kg/day after 7 days; cured 2 of 2; format: functional
[27] = tested on: Plasmodium cynomolgi; assay: Cures in Plasmodium cynomolgi infected Rhesus monkeys (Macaca mulatta) on 1 mg/kg/day after 7 days; cured 0 of 1; format: functional
[28] = tested on: Plasmodium cynomolgi; assay: Cures in Plasmodium cynomolgi infected Rhesus monkeys (Macaca mulatta) on 0.1 mg/kg/day after 7 days; cured 0 of 1; format: functional
[29] = tested on: Mus musculus; assay: Suppressive blood schizonticidal antimalarial activity evaluated in the trophozoite-induced Plasmodium berghei infection in mice (Mus musculus) at a dose 5 mg/kg given as no. of cures; format: functional; how it was run: as §3

COc1cc(NC(C)CCCN)c2ncccc2c1OCC(F)(F)F (stereo not given)
Cures/no. of animals [1]: 1
Cures/no. of animals [2]: 0

CCOc1c(OC)cc(NC(C)CCCN)c2ncccc12 (stereo not given)
Delta MST [3]: 0.3
Toxic deaths [4]: 3
Toxic deaths [5]: 5

CCCCOc1c(OC)cc(NC(C)CCCN)c2nccc(C)c12 (stereo not given)
Cures/no. of animals [1]: 1
Cures/no. of animals [6]: 2
Cures [7]: 5
Toxic deaths [8]: 4
Toxic deaths [9]: 5
Toxic deaths [4]: 5
Toxic deaths [5]: 5
Cures [10]: 3
Cures/no. of animals [11]: 0
Delta MST [12]: 11

COc1cc(NC(C)CCCN)c2nc(C)ccc2c1 (stereo not given)
Delta MST [13]: 3.1
Delta MST [3]: 5.5
Toxic deaths [9]: 1
Toxic deaths [5]: 5
Delta MST [14]: 7.3
Delta MST [15]: 8.3

CCCCCCCCOc1c(OC)cc(NC(C)CCCN)c2nccc(C)c12 (stereo not given)
Cures/no. of animals [1]: 1
Cures [16]: 5
Cures [7]: 5
Cures/no. of animals [2]: 0
Toxic deaths [5]: 2
Cures/no. of animals [17]: Toxic
Delta MST [18]: 0.4
Cures [10]: 5
Cures [19]: 5
Delta MST [20]: 12
Delta MST [21]: 7.8
Cures [22]: 2

CCCCCCOc1c(OC)cc(NC(C)CCCN)c2ncccc12 (stereo not given)
Cures/no. of animals [23]: 0
Delta MST [13]: 3.7
Cures/no. of animals [24]: 3
Delta MST [3]: 6.5
Cures/no. of animals [25]: 1
Toxic deaths [5]: 1
Delta MST [18]: 0.1
Cures [19]: 1
Cures [22]: 1

CCCCCCCCOc1c(OC)cc(NC(C)CCCN)c2ncccc12 (stereo not given)
Delta MST [13]: 2.9
Delta MST [3]: 6.7
Cures/no. of animals [2]: 0
Toxic deaths [5]: 1
Delta MST [14]: 8.1
Cures/no. of animals [26]: 2
Delta MST [18]: 6.3
Cures/no. of animals [11]: 0
Delta MST [15]: 12.1

CCCC(CC)Oc1c(OC)cc(NC(C)CCCN)c2ncc(C)cc12 (stereo not given)
Cures/no. of animals [27]: 0
Delta MST [13]: 5.3
Cures/no. of animals [28]: 0
Toxic deaths [9]: 5
Toxic deaths [4]: 4
Toxic deaths [5]: 5
Cures [10]: 1
Cures [19]: 1

COc1cc(NC(C)CCCN)c2nccc(C)c2c1OCCCCCCOc1ccccc1 (stereo not given)
Cures/no. of animals [23]: 0
Cures/no. of animals [1]: 1
Cures [16]: 2
Cures/no. of animals [28]: 0
Cures [7]: 4
Toxic deaths [9]: 2
Toxic deaths [5]: 2
Cures [10]: 5
Cures [19]: 4
Delta MST [20]: 7.3
Cures [22]: 2

COc1cc(NC(C)CCCN)c2nccc(C)c2c1OCCCCOc1ccccc1 (stereo not given)
Cures [7]: 5
Toxic deaths [8]: 5
Toxic deaths [9]: 5
Toxic deaths [4]: 5
Cures [29]: 1
Toxic deaths [5]: 5
Cures [10]: 5
Cures/no. of animals [11]: 0
Delta MST [21]: 8
Delta MST [12]: 10.2
